Columns and labels:
[1] = test system: Mus musculus; assay: Toxicity in mouse L1210 cells allografted mouse at 30 mg/kg, ip qd for 9 days; assay type: organism-based; set-up: dose 30 mg/kg, route intraperitoneal; details: in vivo, 216 h
Procedure, shortened: (§1)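 Groups of five to ten mice were inoculated ip with about 10^6 L1210 cells and dosed once daily for 9 consecutive days beginning 24 h post-implantation. Toxicity was taken as the average body weight change at the end of drug treatment.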

[2] = test system: P388; assay: Antitumor activity against mouse P388 cells allografted mouse assessed as host survival at 30 mg/kg, ip qd for 9 days relative to control; assay type: functional; details: route intraperitoneal
Procedure, shortened: (§2)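 NCI protocol: groups of five to ten mice inoculated ip with approximately 10^6 P-388 or L1210 cells. Drug given over a range of dose levels starting 24 h after implantation, once daily for 9 consecutive days. Survival expressed as %T/C = (average survival of treated)/(average survival of control) × 100.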

[3] = test system: Mus musculus; assay: Toxicity in mouse P388 cells allografted mouse at 30 mg/kg, ip qd for 9 days; assay type: organism-based; set-up: dose 30 mg/kg, route intraperitoneal; details: in vivo, 216 h
Procedure, shortened: (§3)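 NCI protocol. Groups of five to ten mice were inoculated intraperitoneally with about 10^6 tumor cells. Drug was given ip once daily for 9 consecutive days, starting 24 h after tumor implantation, over a range of dose levels. Toxicity was read as the average body weight change at the end of drug treatment.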

[4] = test system: L1210; assay: Antitumor activity against mouse L1210 cells allografted mouse assessed as host survival at 30 mg/kg, ip qd for 9 days relative to control; assay type: functional; details: route intraperitoneal; procedure, shortened: as §2
[5] = test system: P388; assay: Antitumor activity against mouse P388 cells allografted mouse assessed as host survival at 40 mg/kg, ip qd for 9 days relative to control; assay type: functional; details: route intraperitoneal; procedure, shortened: as §2
[6] = test system: Mus musculus; assay: Toxicity in mouse L1210 cells allografted mouse at 20 mg/kg, ip qd for 9 days; assay type: organism-based; set-up: dose 20 mg/kg, route intraperitoneal; details: in vivo, 216 h; procedure, shortened: as §1
[7] = Binding affinity to synthetic melanin at 5.8 mg/100 mL after 15 mins by UV-spectroscopic analysis; assay type: physicochemical; details: 0.25 h
Procedure, shortened: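 Synthetic melanin was made from DL-Dopa with tyrosinase in 0.1 M phosphate pH 6.6 at 37 °C for 4 h. Melanin suspension (1.1 mg dry weight) was mixed with phosphate buffer (0.05 M, pH 6.4, 5% Me2SO), water, and 1 mL of drug solution (5.8 mg/100 mL). The mixture was shaken 15 min at room temperature and filtered. Unbound drug in the filtrate was measured by UV against a drug-free blank.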

[8] = test system: L1210; assay: Antitumor activity against mouse L1210 cells allografted mouse assessed as host survival at 20 mg/kg, ip qd for 9 days relative to control; assay type: functional; details: route intraperitoneal; procedure, shortened: as §2
[9] = test system: Mus musculus; assay: Toxicity in mouse P388 cells allografted mouse at 40 mg/kg, ip qd for 9 days; assay type: organism-based; set-up: dose 40 mg/kg, route intraperitoneal; details: in vivo, 216 h; procedure, shortened: as §3
[10] = test system: Mus musculus; assay: Toxicity in mouse P388 cells allografted mouse at 10 mg/kg, ip qd for 9 days; assay type: organism-based; set-up: dose 10 mg/kg, route intraperitoneal; details: in vivo, 216 h; procedure, shortened: as §3
[11] = test system: P388; assay: Antitumor activity against mouse P388 cells allografted mouse assessed as host survival at 20 mg/kg, ip qd for 9 days relative to control; assay type: functional; details: route intraperitoneal; procedure, shortened: as §2
[12] = test system: P388; assay: Antitumor activity against mouse P388 cells allografted mouse assessed as host survival at 10 mg/kg, ip qd for 9 days relative to control; assay type: functional; details: route intraperitoneal; procedure, shortened: as §2
[13] = test system: Mus musculus; assay: Toxicity in mouse P388 cells allografted mouse at 20 mg/kg, ip qd for 9 days; assay type: organism-based; set-up: dose 20 mg/kg, route intraperitoneal; details: in vivo, 216 h; procedure, shortened: as §3

Structure (SMILES) | Activity [1] | T/C [2] | Activity [3] | T/C [4] | T/C [5] | Activity [6] | Activity [7] | T/C [8] | Activity [9] | Activity [10] | T/C [11] | T/C [12] | Activity [13]
CN(C)/N=N\c1ccnc2cc(Cl)ccc12 | -1% | 137% | -16.3% | 152% | 119% | 5.1% | 48% | 154% | -22.6% |  |  |  | 
CN(C)/N=N\c1ccnc2ccc(Cl)cc12 | -10% | 137% | -12.9% | 156% |  | 1% | 41% | 146% |  | -3.1% | 139% | 129% | 0.8%

Source: ChEMBL document CHEMBL3244044, “Synthesis and antitumor activity of halogen-substituted 4-(3,3-dimethyl-1-triazeno)quinolines” (J Med Chem, 1978)
